Measured values reported in the EternaBench riboswitch data.

Tested on: MS2 coat protein
Test: apparent Kd, MS2 coat protein; higher = weaker binding; RNA-MaP array; FMN 200 µM where present
Outline: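 Binding was read on Illumina sequencing-chip clusters where stalled E. coli RNA polymerase had transcribed each design. A titration of SNAP-549-labelled MS2 coat protein began at 0.7 or 1.5 nM and doubled to 3 µM, once without ligand and once with constant ligand, in 100 mM Tris-HCl pH 7.5, 80 mM KCl, 4 mM MgCl2, BSA, DTT, yeast tRNA and Tween-20. The apparent Kd is the median of filtered per-cluster binding-curve fits, based on green signal normalised to red-channel RNA signal and control-cluster median Fmax.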

[1] = designed as: OFF switch for flavin mononucleotide, no ligand
[2] = ligand present: flavin mononucleotide, designed as: OFF switch for flavin mononucleotide
[3] = designed as: ON switch for flavin mononucleotide, no ligand
[4] = ligand present: flavin mononucleotide, designed as: ON switch for flavin mononucleotide

Sequence | apparent Kd [1] | apparent Kd [2] | apparent Kd [3] | apparent Kd [4]
GUAGCAACAUGAGGAUCACCCAUGUAGGAUAUCGCUAUUGUAAUCAUGUUACAUGAUUACAAUAGCGAGAAGGACGUGAGCUAC | 8.43 nM | 11.4 nM | – | –
GUAGCAAUCGGAGGAUAUGGGUUGAUAACAUGAGGAUCACCCAUGUUAAUACUAGAAGGCCGAUUGCUACAAGAGCGAAAGCUC | – | – | 31.4 nM | 6.39 nM
GUAGCAAUCGGAGGAUAUUCAUUAAACAUGAGGAUCACCCAUGUAAAUUUGGGAGAAGGCCGAUUGCUACAAGAGCGAAAGCUC | – | – | 22.9 nM | 6.1 nM
GUAGCAUACAGAGGAUAUUCAAAACCGGAAACGGACAUGAGGAUCACCCAUGUGGCGAAAGCCUGGGAGAAGGCUGAAUGCUAC | – | – | 28.6 nM | 14.2 nM
GUAGCAUACCGAGGAUAUUCAUACCGGAAACGGACAUGAGGAUCACCCAUGUGGCGAAAGCCUUGGGAGAAGGCGGAAUGCUAC | – | – | 552 nM | 25.1 nM
GUAGCAUACCGAGGAUAUUCAUAUAAUAAAUAAACAUGAGGAUCACCCAUGUGGCGAAAGCCAAGGGAGAAGGCGGAAUGCUAC | – | – | 315 nM | 26.4 nM
GUAGCAUACCGAGGAUAUUCAUAUAAUAAGUAAACAUGAGGAUCACCCAUGUAGCGAAAGCCUUGGGAGAAGGCGGAAUGCUAC | – | – | 346 nM | 52 nM
GUAGCAUACGCAGGAUAUUCAUAUAAUAAAUAAACAUGAGGAUCACCCAUGUGGCGAAAGCCUUGGGAGAAGGGCGAAUGCUAC | – | – | 485 nM | 65.5 nM
GUAGCAUGCCAAGGAUAUUCAUAUAGUAGGCAAACAUGAGGAUCACCCAUGUAAUGAUAGCAGUGGGAGAAGGUGGGAUGCUAC | – | – | 47.5 nM | 22.2 nM
GUAGCAUGCCAAGGAUAUUCAUAUAGUAGGCAAACAUGAGGAUCACCCAUGUAAUGAUCGCAGUGGGAGAAGGUGGGAUGCUAC | – | – | 31.8 nM | 21.1 nM
GUAGCUAUCGGAGGAUAUCCUCAGCGGAAACGCACAUGAGGAUCACCCAUGUAAAUAAAUAAUUAAGAGAAGGCCGAUAGCUAC | – | – | 706 nM | 55 nM
GUAGCUAUCGGAGGAUAUUCAUACCGGAAACGGACAUGAGGAUCACCCAUGUGCCGAAAGGCUUGGGAGAAGGCCGAUAGCUAC | – | – | 297 nM | 18.5 nM
GUAGCUAUCGGAGGAUAUUCAUACCGGAUACGGACAUGAGGAUCACCCAUGUCGCGAAAGCGUUGGGAGAAGGCCGAUAGCUAC | – | – | 89.2 nM | 20.4 nM
GUAGCUAUCGGAGGAUAUUCCUUGCGGAAACGCACAUGAGGAUCACCCAUGUAAAUAAAUAAUUGGGAGAAGGCCGAUAGCUAC | – | – | 45 nM | 14.9 nM
GUAGGAAUCACAGGAUAUGCAUGCGCCGCUUCGUUCUACAUGAGGAUCACCCAUGUGUGGUCCGUGUAGAAGGGUGUUUGCUAC | – | – | 33.9 nM | 11.6 nM
GUAUGAGCGAUAGGAUAUACUGAGAUUGAAUGGGUAGAAGGAUCUCUUGUGGGAAAGACAUGAGGAUCACCCAUGUCACGGGCC | – | – | 122 nM | 130 nM
GUCAGAUCGUGAGGAUAUACAACACUGCUUCGGCAGUGUAUUAAGAUCACAUGAGGAUCACCCAUGUAGAAGGCACGAGCUGAU | 13.3 nM | 236 nM | – | –
GUCAGCUCGUAAGGAUAUACAACACUGCUUCGGCAGUGUAUUAAGAUCACAUGAGGAUCACCCAUGUAGAAGGCACGAGCUGAU | 7.06 nM | 18.9 nM | – | –
GUCAGCUCGUGAGGAUAUACAACACGGCUUCGGCAGUGUAUUAAGAUCACAUGAGGAUCACCCAUGUAGAAGGCACGAGCUGAU | 13.9 nM | 200 nM | – | –
GUCAGCUCGUGAGGAUAUACAACACUGCCUCGGCAGUGUAUUAAGAUCACAUGAGGAUCACCCAUGUAGAAGGCACGAGCUGAU | 13.4 nM | 214 nM | – | –
GUCAGCUCGUGAGGAUAUACAACACUGCUUCAGCAGUGUAUUAAGAUCACAUGAGGAUCACCCAUGUAGAAGGCACGAGCUGAU | 13.8 nM | 242 nM | – | –
GUCAGCUCGUGAGGAUAUACAACACUGCUUCGGCAGUGUAAUUUCCUCACAUGAGGAUCACCCAUGUAGAAGGCACGAGCUGAU | 12.7 nM | 242 nM | – | –
GUCAGCUCGUGAGGAUAUACAACACUGCUUCGGCAGUGUAUUAAGAUCACAUGAGGAUCACCCAUGUAGAAGGCACGACCUGAU | 14.1 nM | 257 nM | – | –
GUCAGCUCGUGAGGAUAUACAACACUGGUUCGGCAGUGUAUUAAGAUCACAUGAGGAUCACCCAUGUAGAAGGCACGAGCUGAU | 13.6 nM | 280 nM | – | –
GUCAGCUCGUGAGGAUAUACAUGUGCUGGAAACAGCACUAAAGAUUUCACAUGAGGAUCACCCAUGUAGAAGGCACGAGCUGAU | 16.1 nM | 38 nM | – | –
GUCAGCUCGUGAGGAUAUACAUGUGCUGGAAACAGCACUAUUAAGUUCACAUGAGGAUCACCCAUGUAGAAGGCACGAGCUGAU | 15.7 nM | 20.3 nM | – | –
GUCAGCUCGUGAGGAUAUACAUGUGCUGGAAACAGCACUAUUGAGUUCACAUGAGGAUCACCCAUGUAGAAGGCACGAGCUGAU | 15.8 nM | 28 nM | – | –

Sequence | apparent Kd [1] | apparent Kd [2] | apparent Kd [3] | apparent Kd [4]
GUCAGCUCGUGAGGAUAUACUACACUGCUUCGGCAGUGUAUUAAGAUCACAUGAGGAUCACCCAUGUAGAAGGCACGAGCUGAU | 5.95 nM | 17 nM | – | –
GUCAGCUCGUGAGGAUAUAGAACACUGCUUCGGCAGUGUAUUAAGAUCACAUGAGGAUCACCCAUGUAGAAGGCACGAGCUGAU | 5.12 nM | 9.33 nM | – | –
GUCAUCUCGUGAGGAUAUACAACACUGCUUCGGCAGUGUAUUAAGAUCACAUGAGGAUCACCCAUGUAGAAGGCACGAGCUGAU | 15 nM | 214 nM | – | –
GUCAUUGACAAGAAGGCAAACAUGAGGAUCACCCAUGUUCUGCAUGUAUAUUGAGGAUAUUGCCAAUGCAUGAGGAUCACCCAG | 11.7 nM | 20.2 nM | – | –
GUCCGUAGACAGAAGGUGACAUGAGGAUCACCCAUGUUAGUUGAGGUAUCAGCGAUCUGCGUGAUUGAGGAUAUGUCUACGGGC | 7.9 nM | 8.22 nM | – | –
GUCCUUUCUGAGGAUAUUAUCUGGUUCGAUUGAUAAGAAGGCAGUACAUGAGGAUCACCCAUGUGGGUCGUCUG | 31.6 nM | 69.5 nM | – | –
GUCCUUUCUGAGGAUAUUAUCUGGUUCGAUUGAUAAGAAGGCAGUACAUGAGGAUCACCCAUGUGGUUCGUUUG | 115 nM | 268 nM | – | –
GUCGGAAACGACAAAAGUAGCAUAGGAGAAGGUUCAUUAAACAUGAGGAUCACCCAUGUAAUUGGAAAGGAUAUCCUAUGCUAC | – | – | 5.04 nM | 5.06 nM
GUCGGAAACGACAAAAGUAUGGAUCCAGAAGGCAUGAAACAUGAGGAUCACCCAUGUCAAAGAUAUGAGGAUAUGGAUCCAUAC | – | – | 4.64 nM | 4.01 nM
GUCGGAAACGACAAUGAUAGGACUGAGGAUAUACAUAAAUAAAUCCUUACAUGAGGAUCACCCAUGUAGAAGGCAGUCCUAUCU | 47.2 nM | 590 nM | – | –
GUCGUGUUAGGAUAUGGCGGCGGCGGCGUUUGUUGUUGUUGUUAGAAGGAACAUGAGGAUCACCCAUGUAUGAC | 43.4 nM | 119 nM | – | –
GUCUGAUUGUAGAAGGUACUUAAUACUCAUGUAACAUGAGGAUCACCCAUGUAUCAACAAUAUUGUAAGGAUAUACAUAUCUCA | – | – | 478 nM | 258 nM
GUCUGGCUAGGAUAUACAUAGUCCACGAGUCGGUUGCCCUGACAUGAGGAUCACCCAUGUAGAAGGAGCGAGAA | 19.4 nM | 18.6 nM | – | –
GUCUUACAUGAGGAUCACCCAUGUGAGGAUAUCCGCGGCGCCGGGUUUCCGGCGCCGCGGAGAAGGCGCGUGUU | 19.2 nM | 22.3 nM | – | –
GUCUUGUCAGGAUAUCUUACAUAACAAUCGUAGUUACCAUUGGAGAAGGGACAUGAGGAUCACCCAUGUUAGCC | 17.2 nM | 19.1 nM | – | –
GUCUUUUUACAGAAGGUGUUUUACAUGAGGAUCACCCAUGUUUAUAUGUUUAAAUUUGAUAUUUACAAGGAUAUGUACUAAUCU | – | – | 25.3 nM | 17.4 nM
GUGACGAUGUAAGGAUAUGCUGAGGAUAACUCAGCAGAAGGUACAUGAGGAUCACCCAUGUAAAUAAUAAGAAAUAAACGUCAC | 16.6 nM | 24.1 nM | – | –
GUGAUAUUGUAAGGAUAUACUCUGUGAUGAAGAGUAGAAGGUACUUACAUGAGGAUCACCCAUGUUUAACGAGAUACUAAUCGU | – | – | 198 nM | 76.9 nM
GUGCACAUUCGAGGAUAUCGGAGAGGAAUCCUUCGAGAAGGCGAUUCAUGCUGUGUUAUUCUGGACAUGAGGAUCACCCAUGUG | – | – | 192 nM | 97.8 nM
GUGCCUAACUAGAAGGCCCAAUGCAAAGCAUCGGGAGGAUAUGGGUUUAAUAAAUAAACAUGAGGAUCACCCAUGUGGCACAAA | – | – | – | 10.4 nM
GUGCCUUGGGAGAAGGCAGUAUGCAAAGCAUCCUGAGGAUAUUCAUACCGGAAACGGACAUGAGGAUCACCCAUGUGGCACAAA | – | – | 864 nM | 57 nM
GUGCGGUAGGAGAAGGACGGCGGGUUCUUUUCAUACAUGAGGAUCACCCAUGUAGGAUAUCCUACCUCACGCGGCCUACUACAG | 8.61 nM | 13.5 nM | – | –
GUGGAGGGUUGAGGAUAUUGAAUACAUAUGUUUAACAUGAGGAUCACCCAUGUGGGUUGCGGUAUCGAGAAGGUAAAUUGCUGG | – | – | 97.2 nM | 109 nM
GUGGAGUACGUAGGAUAUGUAGGAUAUUCCUACAUGAGGAUCACCCAUGUAUGCAUGGAAGAAGGACAGAAGGACGUGCUCCAG | – | – | 208 nM | 13.5 nM
GUGGCCUAGGCACAGGAUAUGUUGCUCGUAACAUGAGGAUCACCCAUGUGCCUAUGAGAUUUAAUGCAGAAGGGUGCACGCCACG | – | – | 173 nM | 17.1 nM
GUGGCUCCCACAGGAUAUCCACAUGAGGAUCACCCAUGUCUAAUUAACAAAGGAGAAGGGUGGGACAACUCUGGUGACUGAGAG | – | – | 28.9 nM | 5.45 nM
GUGGUCAGACAUGAGGAUCACCCAUGUGGAAUAAAUAACACACAGGAUAUCCAAUAUAAAAUAUAGGAGAAGGGUGGAUUGGUG | – | – | 253 nM | 181 nM
